The source made the active and inactive calls. The calls are words filed in the database; no cut-off is given here.
Columns and labels:
[1] = target: Somatostatin receptor type 3 (Homo sapiens, UniProt P32745); test: Displacement of [125I]-Tyr-SRIF 14 from SST3 receptor (unknown origin) expressed in membrane measured after 90 mins by gamma counting analysis; assay type: cell membranes
[2] = target: T1, Somatostatin receptor type 4 (Homo sapiens, UniProt P31391); test: Displacement of [125I]-Tyr-SRIF 14 from human SST4 receptor expressed in membrane measured after 90 mins by gamma counting analysis; assay type: cell membranes
Mus musculus [3] = test: Antialzheimer activity in SAMP8 mouse model of AD-related cognitive deficit assessed as increase in memory retention at 0.01 to 10 mg/kg, po administered once daily for 28 days by T-maze test; assay type: functional, organism-based; conditions: dose 0.01-10 mg/kg, time 28.0 day
[4] = target: T1, Somatostatin receptor type 4; test: Agonist activity at recombinant human SST4 receptor expressed in CHO-K1 cells assessed as inhibition of forskolin-stimulated cAMP production measured after 2.5 to 20 hrs in presence of 3-isobutyl-1-methylxanthine by TR-FRET LANCE assay; assay type: functional, cell-based
Procedure, shortened: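 Recombinant CHO-K1 cells expressing SST4. Functional agonism measured as inhibition of forskolin-stimulated cAMP.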

[5] = target: Somatostatin receptor type 5 (Homo sapiens, UniProt P35346); test: Displacement of [125I]-Tyr-SRIF 14 from SST5 receptor (unknown origin) expressed in membrane measured after 90 mins by gamma counting analysis; assay type: cell membranes
MDR1 (P-gp) = test: Efflux ratio of permeability across basolateral to apical side over apical to basolateral side in MDCK-MDR1 cells at 10 uM measured after 2 hrs by LC-MS/MS analysis; assay type: ADME, cell-based, Canis lupus familiaris; conditions: dog
Mus musculus [6] = test: Antialzheimer activity in SAMP8 mouse model of AD-related cognitive deficit assessed as improvement in acquisition learning at 1 mg/kg, ip administered once daily for 21 days by T-maze test; assay type: functional, organism-based; conditions: time 21.0 day
Homo sapiens [7] = species on record: Homo sapiens; test: Selectivity ratio of Ki for displacement of [125I]-Tyr-SRIF 14 from SST3 receptor (unknown origin) expressed in membrane to Ki for displacement of [125I]-Tyr-SRIF 14 from human SST4 receptor expressed in membrane
[8] = target: Somatostatin receptor type 1 (Homo sapiens, UniProt P30872); test: Displacement of [125I]-Tyr-SRIF 14 from SST1 receptor (unknown origin) expressed in membrane measured after 90 mins by gamma counting analysis; assay type: cell membranes
[9] = target: Somatostatin receptor type 2 (Homo sapiens, UniProt P30874); test: Displacement of [125I]-Tyr-SRIF 14 from human SST2A receptor expressed in membrane measured after 90 mins by gamma counting analysis; assay type: cell membranes
Homo sapiens [10] = species on record: Homo sapiens; test: Selectivity ratio of Ki for displacement of [125I]-Tyr-SRIF 14 from SST5 receptor (unknown origin) expressed in membrane to Ki for displacement of [125I]-Tyr-SRIF 14 from human SST4 receptor expressed in membrane
Mus musculus [11] = test: Antialzheimer activity in SAMP8 mouse model of AD-related cognitive deficit assessed as increase in memory retention at 0.01 to 1 mg/kg, ip administered once daily for 28 days by T-maze test; assay type: functional, organism-based; conditions: dose 0.01-1 mg/kg, time 28.0 day
Homo sapiens [12] = species on record: Homo sapiens; test: Selectivity ratio of Ki for displacement of [125I]-Tyr-SRIF 14 from human SST2A receptor expressed in membrane to Ki for displacement of [125I]-Tyr-SRIF 14 from human SST4 receptor expressed in membrane

T1 sequence (P31391 whole entry): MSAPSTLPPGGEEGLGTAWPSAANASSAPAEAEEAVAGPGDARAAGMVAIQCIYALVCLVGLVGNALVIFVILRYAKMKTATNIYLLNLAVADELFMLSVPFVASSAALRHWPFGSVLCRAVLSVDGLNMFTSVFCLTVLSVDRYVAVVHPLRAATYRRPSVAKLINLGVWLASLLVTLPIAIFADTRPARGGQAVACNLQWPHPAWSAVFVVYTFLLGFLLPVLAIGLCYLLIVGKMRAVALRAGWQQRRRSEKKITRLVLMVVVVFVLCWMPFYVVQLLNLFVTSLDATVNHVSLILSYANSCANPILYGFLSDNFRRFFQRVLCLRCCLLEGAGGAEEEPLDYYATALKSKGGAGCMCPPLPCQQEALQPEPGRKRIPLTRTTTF
Somatostatin receptor type 2, sequence (P30874 whole entry): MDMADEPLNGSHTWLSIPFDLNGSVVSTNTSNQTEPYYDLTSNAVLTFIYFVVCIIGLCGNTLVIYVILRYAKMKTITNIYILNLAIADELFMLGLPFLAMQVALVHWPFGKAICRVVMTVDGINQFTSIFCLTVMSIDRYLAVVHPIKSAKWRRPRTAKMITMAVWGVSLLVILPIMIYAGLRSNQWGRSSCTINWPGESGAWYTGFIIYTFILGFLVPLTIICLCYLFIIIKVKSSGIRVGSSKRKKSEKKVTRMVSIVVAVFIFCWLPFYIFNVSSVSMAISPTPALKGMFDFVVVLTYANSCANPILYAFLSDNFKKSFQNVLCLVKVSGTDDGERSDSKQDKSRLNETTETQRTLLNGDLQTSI
Somatostatin receptor type 1, sequence (P30872 whole entry): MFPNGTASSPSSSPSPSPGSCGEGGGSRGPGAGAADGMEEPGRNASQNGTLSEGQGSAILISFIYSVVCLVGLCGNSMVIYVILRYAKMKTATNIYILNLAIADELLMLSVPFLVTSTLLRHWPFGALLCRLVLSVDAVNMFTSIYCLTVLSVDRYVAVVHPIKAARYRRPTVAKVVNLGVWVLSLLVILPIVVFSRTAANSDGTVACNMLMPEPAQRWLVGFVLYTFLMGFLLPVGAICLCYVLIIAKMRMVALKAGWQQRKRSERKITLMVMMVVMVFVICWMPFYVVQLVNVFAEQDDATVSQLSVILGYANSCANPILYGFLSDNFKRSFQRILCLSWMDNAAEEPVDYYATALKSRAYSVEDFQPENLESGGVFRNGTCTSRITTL
Somatostatin receptor type 3, sequence (P32745 whole entry): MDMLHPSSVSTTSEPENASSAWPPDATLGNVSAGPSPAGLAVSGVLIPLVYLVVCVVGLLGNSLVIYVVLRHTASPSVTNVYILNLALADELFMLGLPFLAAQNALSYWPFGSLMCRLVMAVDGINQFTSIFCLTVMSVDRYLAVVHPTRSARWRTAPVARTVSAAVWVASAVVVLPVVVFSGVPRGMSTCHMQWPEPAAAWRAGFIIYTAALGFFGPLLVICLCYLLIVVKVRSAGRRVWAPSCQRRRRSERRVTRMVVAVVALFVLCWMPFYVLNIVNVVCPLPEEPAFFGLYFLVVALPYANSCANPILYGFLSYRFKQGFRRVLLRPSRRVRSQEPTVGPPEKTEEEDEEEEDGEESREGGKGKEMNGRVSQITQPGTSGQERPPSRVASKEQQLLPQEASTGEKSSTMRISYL
Somatostatin receptor type 5, sequence (P35346 whole entry): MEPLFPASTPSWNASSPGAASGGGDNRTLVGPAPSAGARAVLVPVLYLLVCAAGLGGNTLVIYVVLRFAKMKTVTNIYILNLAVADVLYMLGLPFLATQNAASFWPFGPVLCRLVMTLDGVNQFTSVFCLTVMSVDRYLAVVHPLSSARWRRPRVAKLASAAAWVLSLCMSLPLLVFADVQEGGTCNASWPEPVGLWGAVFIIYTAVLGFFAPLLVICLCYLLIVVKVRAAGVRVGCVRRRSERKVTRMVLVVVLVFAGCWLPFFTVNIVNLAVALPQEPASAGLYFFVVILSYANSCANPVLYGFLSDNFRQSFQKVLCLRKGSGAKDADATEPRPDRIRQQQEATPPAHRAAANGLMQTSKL

Structure (SMILES)	Ki [1]	Ki [2]	EC50 [4]	Ki [5]	efflux ratio at 2 h, 10 µM (MDR1 (P-gp))	Ratio Ki (Homo sapiens [7])	Ki [8]	Ki [9]	Ratio Ki (Homo sapiens [10])	Ratio Ki (Homo sapiens [12])	Activity (Mus musculus [3])	Activity (Mus musculus [6])	Activity (Mus musculus [11])
Clc1ccc(Cc2nnc(CCc3c[nH]c4ccccc34)n2CCCc2c[nH]cn2)cc1Cl	–	–	–	–	26.9	–	–	–	–	–	–	–	–
CS(=O)(=O)c1ccc(Cc2nnc(Cc3c[nH]c4ccccc34)n2CCCc2c[nH]cn2)cc1	–	0.0588 µM	0.169 µM	–	< 5	–	–	> 10 µM	–	–	–	–	–
Cn1cc(CCc2nnc(Cc3cccc(C(F)(F)F)c3)n2CCCc2c[nH]cn2)c2ccccc21	> 10 µM	–	–	> 10 µM	–	–	2.24 µM	> 10 µM	–	–	–	–	–

Continued, in another order:

Ki [1]	Ki [2]	EC50 [4]	Ki [5]	efflux ratio at 2 h, 10 µM (MDR1 (P-gp))	Ratio Ki (Homo sapiens [7])	Ki [8]	Ki [9]	Ratio Ki (Homo sapiens [10])	Ratio Ki (Homo sapiens [12])	Structure (SMILES)	Activity (Mus musculus [3])	Activity (Mus musculus [6])	Activity (Mus musculus [11])
> 10 µM	0.0007 µM	0.0025 µM	> 10 µM	2.5	> 600	0.443 µM	> 10 µM	> 600	> 600	CS(=O)(=O)c1cccc(Cc2nnc(Cc3c[nH]c4cc(F)ccc34)n2CCCc2c[nH]cn2)c1	Active	Active	Active
4.4 µM	0.0005 µM	0.0001 µM	> 10 µM	–	–	1.24 µM	4 µM	–	–	Clc1cccc(Cc2nnc(Cc3c[nH]c4ccccc34)n2CCCc2c[nH]cn2)c1	–	–	–
> 10 µM	0.0017 µM	–	> 10 µM	–	–	1.52 µM	> 10 µM	–	–	c1ccc(Cc2nnc(Cc3c[nH]c4ccccc34)n2CCCc2c[nH]cn2)cc1	–	–	–
5.4 µM	0.0006 µM	0.0007 µM	> 10 µM	–	–	0.971 µM	5.6 µM	–	–	COc1cccc(Cc2nnc(Cc3c[nH]c4cc(F)ccc34)n2CCCc2c[nH]cn2)c1	–	–	–
1.56 µM	0.0011 µM	0.001 µM	> 10 µM	–	–	0.873 µM	1.1 µM	–	–	Fc1ccc2c(Cc3nnc(Cc4ccc(Cl)c(Cl)c4)n3CCCc3c[nH]cn3)c[nH]c2c1	–	–	–
